Paper PMC7981784 (Journal of medicinal chemistry, 2020)

Experiments:
MEIS1 gene expression [1] = test: Pharmacodynamics in MV4; assay type: in vivo, mice; settings: single intravenous dose 25 mg/kg; 6, 24 and 48 h
Procedure, shortened: (§1)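 Mice bearing subcutaneous MV4;11 xenografts received a single IV dose of vehicle or test compound: 10 mg/kg with tumors taken at 24 h, or 25 mg/kg with tumors taken at 6, 24 and 48 h; 3 mice per time point. Tumors were snap-frozen in liquid N2 and powdered. Total RNA was reverse-transcribed and HOXA9 and MEIS1 quantified by TaqMan real-time PCR. Comparative Ct method, normalized to GAPDH, expressed relative to vehicle.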

HOXA9 gene expression [2] = test: Pharmacodynamics in MV4; assay type: in vivo, mice; settings: for effect in suppressing expression of HOXA9 gene: single intravenous dose 10 mg/kg, 24 hr, MV4;11 tumors in mice
Procedure, shortened: as §1

SCID mice = test: Tolerability studies in mice; assay type: in vivo
Procedure, shortened: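 Female SCID mice, three per group, were dosed with test compound on days 1, 3 and 5 for one week. Mice were weighed and checked for clinical signs of toxicity. Weight loss greater than 10% was counted as toxic.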

MV4;11 xenograft tumor = test: In vivo antitumor efficacy in the MV4
Procedure, shortened: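 Female C.B-17 SCID mice received 5 × 10^6 MV4;11 cells subcutaneously in the flank, in 1:1 PBS/Matrigel (final Matrigel 5 mg/mL). At tumor volumes of 60–140 mm3, mice were randomized into groups of 7. Test compound was given IV in 10% PEG 400:3% Cremophor EL:87% PBS at 10 or 25 mg/kg, every other day, 3 times per week, for 11 doses; controls got vehicle. Caliper volume = (A×B2)/2. Tumor volume and body weight were measured 2–3 times weekly during treatment and at least weekly afterwards.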

HL60 (No MLL fusion) = test: Cell growth inhibition assay; assay type: cell-based, human; settings: ratio of cell growth IC50 values
MEIS1 gene expression [3] = settings: single dose 50 mg/kg intravenous; previous study; cited from earlier work
HOXA9 gene expression [4] = settings: single dose 50 mg/kg intravenous; previous study; cited from earlier work
[5] = 25 mg/kg every other day (three times a week) for one week
[6] = intravenous 10 mg/kg every other day (three times a week) for one week

SMILES: COC(=O)N[C@H]1CCC[C@@H]1[C@](CN1CCC1)(c1cccc(F)c1)C1CCN(CC2CN(c3ccc(S(=O)(=O)C4CN(C(=O)/C=C/CN5CCCCC5)C4)cc3)C2)CC1 [Compound 16, Methyl ((1S,2R)-2-((S)-2-(azetidin-1-yl)-1-(3-fluorophenyl)-1-(1-((1-(4-((1-((E)-4-(piperidin-1-yl)but-2-enoyl)azetidin-3-yl)sulfonyl)phenyl)azetidin-3-yl)methyl)piperidin-4-yl)ethyl)cyclopentyl)carbamate]
- suppression of MEIS1 gene expression in tumor tissue (MEIS1 gene expression [1]): effectively suppresses
- effect in suppressing expression of HOXA9 gene (HOXA9 gene expression [2]): significant but modest effect
- suppression of HOXA9 gene expression in tumor tissue (HOXA9 gene expression [2]; single intravenous dose 25 mg/kg, 6, 24 and 48 h): effectively suppresses
- tolerability (SCID mice; [5]): well tolerated
- tolerability (SCID mice; [6]): well tolerated
- effect on tumor growth over vehicle control (MV4;11 xenograft tumor; 10 mg/kg IV every other day, 3 times per week, 11 doses): no effect on tumor growth
- body weight change and drug-related toxicity (MV4;11 xenograft tumor; 10 or 25 mg/kg IV, during and after treatment): no significant weight change

SMILES: COC(=O)N[C@H]1CCC[C@@H]1[C@](CN1CCC1)(c1cccc(F)c1)C1CCN(CC2CN(c3ccc(S(=O)(=O)C4CN(C(=O)/C=C/CN5CCC5)C4)cc3)C2)CC1 [Compound 14, Methyl ((1S,2R)-2-((S)-2-(azetidin-1-yl)-1-(1-((1-(4-((1-((E)-4-(azetidin-1-yl)but-2-enoyl)azetidin-3-yl)sulfonyl)phenyl)azetidin-3-yl)methyl)piperidin-4-yl)-1-(3-fluorophenyl)ethyl)cyclopentyl)carbamate]
- cellular selectivity for MLL leukemia cells over HL-60 (non-MLL leukemia cells) (HL60 (No MLL fusion)): > 700 fold

SMILES: COC(=O)N[C@H]1CCC[C@@H]1[C@](CN1CCC1)(c1cccc(F)c1)C1CCN(CC2CN(c3ccc(S(=O)(=O)C4CN(C(=O)/C=C/CN(C)C)C4)cc3)C2)CC1 [Compound 10, Methyl ((1S,2R)-2-((S)-2-(azetidin-1-yl)-1-(1-((1-(4-((1-((E)-4-(dimethylamino)but-2-enoyl)azetidin-3-yl)sulfonyl)phenyl)azetidin-3-yl)methyl)piperidin-4-yl)-1-(3-fluorophenyl)ethyl)cyclopentyl)carbamate]
- cellular selectivity for MV4;11 and MOLM-13 cell lines over HL-60 cell line (HL60 (No MLL fusion)): > 300 times
- effect in suppressing expression of HOXA9 gene (HOXA9 gene expression [2]): significant but modest effect
- animal weight loss (SCID mice; [5]): > 10%
- tolerability (SCID mice; [6]): well tolerated

SMILES: COC(=O)N[C@H]1CCC[C@@H]1[C@](CN1CCC1)(c1cccc(F)c1)C1CCN(CC2CN(c3ccc(S(=O)(=O)C4CN(C(=O)/C=C/CN5CCCC5)C4)cc3)C2)CC1 [Compound 15, Methyl ((1S,2R)-2-((S)-2-(azetidin-1-yl)-1-(3-fluorophenyl)-1-(1-((1-(4-((1-((E)-4-(pyrrolidin-1-yl)but-2-enoyl)azetidin-3-yl)sulfonyl)phenyl)azetidin-3-yl)methyl)piperidin-4-yl)ethyl)cyclopentyl)carbamate]
- cellular selectivity for MLL leukemia cells over HL-60 (non-MLL leukemia cells) (HL60 (No MLL fusion)): > 200 fold
- effect in suppressing expression of HOXA9 gene (HOXA9 gene expression [2]): significant but modest effect
- animal weight loss (SCID mice; [5]): > 10%
- tolerability (SCID mice; [6]): well tolerated

SMILES: COC(=O)N[C@H]1CCC[C@@H]1[C@](CN(C)C)(c1cccc(F)c1)C1CCN(CC2CN(c3ccc(S(=O)(=O)C4CN(C(=O)/C=C/CN(C)C)C4)cc3)C2)CC1 [Compound 9, Methyl ((1S,2R)-2-((S)-2-(dimethylamino)-1-(1-((1-(4-((1-((E)-4-(dimethylamino)but-2-enoyl)azetidin-3-yl)sulfonyl)phenyl)azetidin-3-yl)methyl)piperidin-4-yl)-1-(3-fluorophenyl)ethyl)cyclopentyl)carbamate]
- cellular selectivity for MV4;11 and MOLM-13 cell lines over HL-60 cell line (HL60 (No MLL fusion)): > 300 times

SMILES: COC(=O)N[C@H]1CCC[C@@H]1[C@](C#N)(c1cccc(F)c1)C1CCN(CC2CN(c3ccc(S(=O)(=O)C4CN(C(=O)/C=C/CN(C)C)C4)cc3)C2)CC1 [Compound M-525]
- suppression of MEIS1 gene expression in MV4;11 xenograft tumor tissue (MEIS1 gene expression [3]): strong suppression
- suppression of HOXA9 gene expression in MV4;11 xenograft tumor tissue (HOXA9 gene expression [4]): strong suppression
